Results from different studies.
Each line is one published result; the experiments were not run side by side.
Target: Ribosomal protein S6 kinase beta-1 (RPS6KB1, Homo sapiens, UniProt P23443)

CN(C)C1CCN(CC#Cc2nn(C3CCCC3)c3nc(NCc4ccccc4)ncc23)C1 (centres unmarked) — inhibition (enzyme activity; inhibitor; FRET; 0.1 µM): 6%
CC(C)c1ccc(NC(=O)c2cccs2)c(-c2nc3ccccc3[nH]c2=O)c1 — activity vs control (enzyme activity; inhibitor; 1 µM): 93%
O=C(NCCCC1CCCCC1)c1ccc(CNC(=O)c2cnn(-c3ccccc3)c2C(F)(F)F)cc1 — remaining binding (cell-free assay; competition with immobilised ligand; 0.1 µM): 96%
N#CCCc1ccc2c(c1)-c1[nH]c3ccc([N+](=O)[O-])cc3c1CC(=O)N2 — remaining signal (cell-free assay; 0.5 µM): 98%
C=CC(=O)Nc1cc(Nc2nccc(Nc3cc(Cl)c(F)cc3C(C)(C)O)n2)c(OC)cc1N1CC[C@@H](N(C)C)C1 — inhibition (enzyme activity; inhibitor; 1 µM): -3%
O=S(=O)(NCCNC/C=C/c1ccc(Br)cc1)c1cccc2cnccc12 — remaining signal (cell-free assay; 0.5 µM): 25.6%
COc1cccc(CNC(=O)c2nc3scc(COCc4ccc(C(=O)O)cc4)c3c(=O)[nH]2)c1 — remaining binding (cell-free assay; competition with immobilised ligand; 1 µM): 96.1%
CNC(=O)c1cc(Oc2ccc(NC(=O)Nc3ccc(Cl)c(C(F)(F)F)c3)cc2)ccn1 — remaining signal (cell-free assay; 0.5 µM): 91.4%
COc1cc2ncnc(Nc3ccc(Oc4ccccc4)cc3C)c2cc1OC — inhibition (enzyme activity; inhibitor; 1 µM): -2%
CC(=O)c1c(NS(C)(=O)=O)c2cc(-c3ccc(Cl)cc3)c(-c3ccc(Cl)cc3Cl)nc2n(C)c1=O — remaining binding (cell-free assay; competition with immobilised ligand; 1 µM): 95%
CCN(CC)CCNC(=O)c1c(C)[nH]c(/C=C2\C(=O)Nc3ccc(F)cc32)c1C — inhibition (enzyme activity; inhibitor; 10 µM): 90%
CC/C(=N\NC(=O)NCc1cccc(O)c1)c1ccc(O)c(C)c1O — inhibition (enzyme activity; inhibitor; 0.1 µM): 77.8%
Cc1ccc(-n2nc(C(C)(C)C)cc2NC(=O)Nc2ccc(OCCN3CCOCC3)c3ccccc23)cc1 — inhibition (enzyme activity; inhibitor; 10 µM): 39%
Cn1cncc1C1=CN(c2ncnc3[nH]cnc23)CCS1 — inhibition (enzyme activity; inhibitor; radiometric; 2 µM): 87.3%
c1ccc(N2CCN(Cc3nc4ccccc4[nH]3)CC2)nc1 — remaining binding (binding; competition with immobilised ligand; 1 µM): 97%
Cc1ccc(C(=O)NCc2ccsc2)cc1C#Cc1cn(C(C)C)c2ncnc(N)c12 — activity vs control (enzyme activity; inhibitor; 1 µM): 92%
C[C@@H]1CN(c2cc(-c3nn(C)c4ccc(OC5(C)CC5)cc34)ncn2)C[C@H](C)O1 — remaining binding (cell-free assay; competition with immobilised ligand; 1 µM): 100%
COc1cc(/C=C/C(=O)CC(=O)/C=C/c2ccc(O)c(OC)c2)ccc1O — activity vs control (enzyme activity; inhibitor; 1 µM): 46%
CCOCCn1cc(C(=O)Nc2ccc(-n3nc(-c4cccnc4)cc3C(F)(F)F)cn2)ccc1=O — remaining binding (cell-free assay; competition with immobilised ligand; 1 µM): 97%
O=C1NC(=O)c2cc(Nc3ccc(F)cc3)c(Nc3ccc(F)cc3)cc21 — remaining signal (cell-free assay; 0.5 µM): 95.5%
